ChEMBL document CHEMBL3596131, “Discovery of a novel trans-1,4-dioxycyclohexane GPR119 agonist series” (Bioorg Med Chem Lett, 2015)

Experiments:
Rattus norvegicus [1] = test: Antidiabetic activity in Zucker diabetic fatty rat assessed as suppression of plasma glucose AUC at 3 mg/kg administered 60 mins prior to glucose challenge by OGTT relative to vehicle-treated control; format: functional
[2] = Half life in rat liver microsomes; format: ADME
Rattus norvegicus [3] = test: Antidiabetic activity in Zucker diabetic fatty rat assessed as decrease in HbA1C level at 10 mg/kg, qd administered over 4 weeks measured on day 28 post last dose relative to vehicle-treated control; format: functional; design: scale not given: the % may be the effect or the level left
Summary of the method: (§1)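 Chronic study in ZDF rats: once-daily dosing at 1, 3 or 10 mg/kg for 4 weeks, vehicle 0.5% methylcellulose; fed glucose and body weight tracked at dosing times, HbA1c measured on day 28 relative to vehicle.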

Rattus norvegicus [4] = test: Antidiabetic activity in Zucker diabetic fatty rat assessed as decrease in HbA1C level administered as qd over 4 weeks measured on day 28 post last dose; format: functional, organism-based; summary of the method: as §1
Cytochrome P450 2C9 = Cytochrome P450 2C9 (Homo sapiens, UniProt P11712); test: Inhibition of CYP2C9 in human liver microsomes; format: ADME
Chain of Cytochrome P450 2C9 (P11712 whole entry): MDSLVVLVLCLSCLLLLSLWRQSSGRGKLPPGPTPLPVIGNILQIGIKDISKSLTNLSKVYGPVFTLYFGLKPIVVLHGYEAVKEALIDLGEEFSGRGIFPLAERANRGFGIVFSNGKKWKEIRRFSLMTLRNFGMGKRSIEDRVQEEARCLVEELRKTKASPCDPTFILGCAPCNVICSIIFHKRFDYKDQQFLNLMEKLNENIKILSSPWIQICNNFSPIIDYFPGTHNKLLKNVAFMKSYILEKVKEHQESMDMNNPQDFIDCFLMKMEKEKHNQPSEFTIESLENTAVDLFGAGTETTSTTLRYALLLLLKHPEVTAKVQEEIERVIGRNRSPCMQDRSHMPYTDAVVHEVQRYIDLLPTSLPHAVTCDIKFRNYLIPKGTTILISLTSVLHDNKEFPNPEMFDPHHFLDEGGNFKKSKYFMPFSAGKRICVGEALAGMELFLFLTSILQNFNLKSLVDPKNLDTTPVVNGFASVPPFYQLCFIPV

- half-life [2]: > 1 h
- INH (Cytochrome P450 2C9): 27.5 µM
Structure (SMILES): C[C@@H](OC(=O)N1CCC(O[C@H]2CC[C@H](Oc3cnc(S(C)(=O)=O)cn3)CC2)CC1)C(F)(F)F
- Activity (Rattus norvegicus [1]): 43%
- Activity (Rattus norvegicus [3]): 2.58%
- Activity (Rattus norvegicus [4]): Dose-dependent effect
